FID counter: compounds displacing fluorescent DNA intercalator, primary screen, artefact control for HCV NS3 helicase inhibitor project, biochemical, FID fluorescence | AID 1845, 2009 | 290,000 tested, 0.17% active | DNA fluorescent intercalator displacement | inhibition, % at 7.9 µM; in the data active means inhibition above about 37%;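 further: 0% = vehicle and 100% = reference compound; higher means more ethidium bromide displaced from hairpin DNA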
RAD54 branch: inhibitors of human RAD54 branch migration, primary screen, biochemical, fluorescence, single point. inhibition, % at 10.4 µM. 360,000 tested, 0.14% active. DNA repair and recombination protein RAD54-like (Homo sapiens), Q92698. AID 602329, 2012. RAD54 Holliday junction branch migration, FAM/BHQ fluorescence;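 active means mean normalized replicate activity at least 40 and at least half of replicates scoring 40 or more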;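 further: 0% = median of neutral control wells and 100% = median of positive control wells; inhibitors cause a drop in the FAM fluorescence signal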
Neddylation inh: inhibitors of cullin neddylation, primary screen, biochemical, TR-FRET, uHTS, NAE and Ubc12. calls only at 25 µM. 360,000 tested, 0.58% active. AID 651699, 2012; in the data active means inhibition above about 36%
Apaf1 inhib: inhibitors of human Apaf-1 apoptosome, primary screen, biochemical, DEVD-Rh110 fluorescence, uHTS; 330,000 tested, 0.71% active; inhibition, % at 20 µM; AID 489030, 2010; reconstituted apoptosome caspase-3 activity; active means inhibition of at least 40% at 20 µM;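 further: plate controls were DMSO wells for no effect and DEVD-CHO caspase inhibitor wells for full effect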
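System: reconstituted apoptosome with Apaf-1, cytochrome c, caspase-9, procaspase-3, dATP; Signal: Rh110 fluorescence intensity; Schedule: 30 min compound preincubation, 50 min activation, room temperature; Reagent: cytochrome c trigger plus (Z-DEVD)2-Rh110 caspase-3 substrate.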
UBC13 polyUb: UBC13 polyubiquitin chain formation inhibitors, primary screen, biochemical, TR-FRET, uHTS | Ubiquitin-conjugating enzyme E2 N (Homo sapiens), P61088 | inhibition, % at 20 µM | 330,000 tested, 0.47% active; in the data active means inhibition above about 45%, passing the limit was not always enough
RAD52 anneal inh: RAD52 DNA annealing inhibitors, primary screen, biochemical, FRET, single point, set 2; inhibition, % at 18.7 µM; 360,000 tested, 0.46% active; DNA repair protein RAD52 homolog (Homo sapiens), P43351; recombinant RAD52 DNA annealing, FRET fluorescence;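 active means every replicate showing at least 50% inhibition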
Target sequence (P43351 whole entry, looked up): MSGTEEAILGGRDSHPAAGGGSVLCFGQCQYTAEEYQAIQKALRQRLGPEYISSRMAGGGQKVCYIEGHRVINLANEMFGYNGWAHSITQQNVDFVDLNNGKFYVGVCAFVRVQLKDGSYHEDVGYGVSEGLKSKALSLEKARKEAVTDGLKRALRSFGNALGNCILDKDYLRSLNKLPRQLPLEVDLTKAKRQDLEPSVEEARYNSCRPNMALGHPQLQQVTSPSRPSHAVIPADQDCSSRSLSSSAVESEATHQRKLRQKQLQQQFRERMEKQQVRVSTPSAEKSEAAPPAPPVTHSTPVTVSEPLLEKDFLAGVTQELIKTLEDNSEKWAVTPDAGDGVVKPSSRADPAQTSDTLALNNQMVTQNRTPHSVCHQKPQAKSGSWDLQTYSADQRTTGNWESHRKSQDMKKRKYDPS
* hit, by the source's call; i = inactive; . = no result given; + = active, no number. Only some compounds are listed: those with a hit (about 1.6% of all), similar ones and a draw of the others.

SMILES	FID counter	RAD54 branch	Neddylation inh	Apaf1 inhib	UBC13 polyUb	RAD52 anneal inh
CCCC(=O)Nc1ccc2c(c1)C(=O)N(C)[C@H]1CC[C@@H](CC(=O)Nc3ccccc3)O[C@@H]1CO2	.	0	.	.	.	-4
CCOc1ccccc1CN1CCC(CO)(CCOc2ccccc2)CC1	42*	.	i	-8	10	-8
O=C(Cc1ccncc1)Nc1ccc2c(c1)[C@@H]1C[C@@H](CC(=O)N3CCCCC3)O[C@H](CO)[C@@H]1O2	.	7	.	.	.	-10
N#Cc1ccc(C23CC4(C2)[C@H](CN(CC2CCCCC2)[C@@H]4c2ccccc2)C3c2ccccc2)cc1 (stereo not given in full)	.	0	i	22	-24	-26
C[C@@H]1CN([C@@H](C)CO)C(=O)c2cc(C#CCN(C)C)cnc2O[C@H]1CN(C)Cc1ccccc1	.	-12	.	.	.	0
C[C@H](CO)N1C[C@H](C)[C@@H](CN(C)C(=O)Nc2ccccc2)Oc2ccc(NS(=O)(=O)c3cccs3)cc2C1=O	.	.	.	.	.	16
CCOC(=O)C1CCN(C(=O)c2ccc(C)o2)CC1	.	.	i	-9	5	-13
CCN(c1ccccc1)c1nc(=O)c2cccnc2s1	-9	-6	i	-5	8	-6
Cc1ccc(-n2nc3c(N4CCC(C(=O)NCCc5ccccc5C)CC4)nnc(C)c3c2C)cc1	37*	3	i	16	27	.
Cc1ccc(S(=O)(=O)N2CCN(c3ccc([N+](=O)[O-])c4cccnc34)CC2)cc1	0	-4	i	47*	-38	.
COc1cccc(-c2ccc([C@@H]3[C@H](CO)N4C(=O)CN(C(=O)CN5CCOCC5)C[C@@H]34)cc2)c1	.	.	.	.	.	-4
CN(C)CC(=O)Nc1ccc2c(c1)[C@H]1C[C@H](CC(=O)NC3CCCCC3)O[C@@H](CO)[C@H]1O2	.	12	.	.	.	15
Cc1cc2nc3ccc(=[N+](C)C)cc-3sc2cc1N	104*	.	i	.	.	.
CCCCCCN(C(=O)CCCCCN1C(=O)NC(c2ccc(-c3ccccc3)cc2)C(C(=O)OCc2ccccc2)=C1C)C(C(=O)NCCCC)c1cccc(C(=O)OC)c1 (stereo not given)	.	.	.	79*	-28	-18
COc1ccc(NC(=S)Nc2cccc3ccccc23)cc1OC	-5	-5	i	83*	-42	-11
COc1ccc2c3c([nH]c2c1)[C@H](CO)NCC31CCN(C(=O)Nc2ccc(F)cc2F)CC1	.	.	.	.	.	76*
CCN1CCN(C(=O)C2CCN(c3nnc(C)c4c(C)n(-c5ccc(C)cc5)nc34)CC2)CC1	43*	19	i	12	-3	-139
O=C(CCC(=O)N1CCOc2ccccc21)NCCCN1CCOCC1	-3	-11	i	14	0	-8
COc1ccc(/C=C2/C(=O)N(c3ccccc3)N=C2C)cc1Br	-4	-3	i	87*	-63	-20
CC(C)c1c(C(=O)N/N=C/c2ccc(OCc3ccccc3)cc2)nnn1-c1nonc1N	-17	5	.	14	-14	0
O=C(c1ccccc1)N1CCN(CC(O)Cn2ccc3ccccc32)CC1 (stereo not given)	-12	.	i	-22	0	-13
CCCCNc1c(-c2ccc(OC)c(SC(C)CC)c2)nc2cnccn12 (stereo not given)	.	-34	.	.	.	-6
CCN(CC)C(=O)Oc1ccc2oc(=O)cc(-c3cc4cccc(OC)c4o3)c2c1	-40	-5	+	21	7	-13
CCC(C)(C)C1CCc2c(sc(NC(=O)c3ccccc3C(=O)O)c2C#N)C1 (stereo not given)	-17	.	+	11	-40	-9
COc1ccccc1-n1c(C)cc(/C=C2/C(=N)N3C(=NC2=O)SN=C3S(C)(=O)=O)c1C	-27	.	+	-2	-5	-39
